Screening results as filed in PubChem BioAssay.
MEKK2 WT-MEK5 = raises or lowers MEK5 binding to wildtype human MEKK2 PB1 domain | Q9Y2U5 | bead flow cytometry, Alexa488-MEK5 binding to MEKK2 WT; actives lie on both sides | binding response (% of control), % at 10 µM | 1.1% of 290,000 active; in the data active = binding response below about 67% or above about 130%
Pemphigus Ab inh = human desmoglein-3 autoantibody binding inhibition; P32926; DSG3-coupled beads, scFv-anti-DSG3-GFP binding, flow cytometry; active compounds read low; binding (percent of control), % at 10 µM; 0.48% of 310,000 active; AID 588358;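 active = binding more than 3 SD below its plate's average and above zero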;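 also: hits lower antibody fragment binding to DSG3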
MEKK3 PB1 HTS = modulators (inhibitors or enhancers) of MEK5 binding to human MEKK3 PB1 domain | Q99759 | binding response (% of control), % at 10 µM | 1.4% of 290,000 active | bead-based flow cytometry, Alexa488-MEK5 binding to MEKK3; actives lie on both sides; 0 = blocked by unlabeled MEK5, 100 = vehicle | AID 1529;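 active = binding response more than 3 SD above or below the average of its plate-row segment, actives on both sides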;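 also: Alexa488 bead fluorescence after subtracting the streptavidin-only scavenger bead signal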
MEKK2 mut-MEK5 = signal of MEK5 binding to mutant human MEKK2 PB1 domain. percent response, % at 10 µM. bead flow cytometry, Alexa488-MEK5 binding to MEKK2 mutant. AID 1530. 0.35% of 290,000 active; in the data active = percent response above about 24%, passing the limit was not always enough
Apaf-1 inh = inhibitors of human Apaf-1 apoptosome; O14727; reconstituted apoptosome caspase-3 activity, DEVD-Rh110 fluorescence; inhibition, % at 20 µM; 0.71% of 330,000 active; AID 489030; active = inhibition of at least 40% at 20 µM;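 also: plate controls were DMSO wells for no effect and DEVD-CHO caspase inhibitor wells for full effect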
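Assay system: Apoptosome proteins | Medium: pH 7.5 Hepes buffer with CHAPS, BSA, DTT | Also added: Cytochrome c and DEVD-Rh110 substrate | Times: 30 min plus 50 min, RT | Detection: Rhodamine 110 fluorescence at Ex 480/Em 540 nm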
UBC13 polyUb = human UBC13 polyubiquitination inhibition; P61088; inhibition, % at 20 µM; 0.47% of 330,000 active; UBC13 polyubiquitin chain formation, TR-FRET; AID 485273; in the data active = inhibition above about 45%, passing the limit was not always enough
MEKK2wt confirm = raises or lowers MEK5 binding to wildtype human MEKK2, retest. shares compounds with MEKK3 PB1 HTS. bead flow cytometry, Alexa488-MEK5 binding to MEKK2 WT; actives lie on both sides. binding response (% of control), % at 10 µM. 2.4% of 5,900 active; in the data active = binding response below about 16% or above about 210%; inactive = in between
MEKK2mut confirm = signal of MEK5 binding to mutant human MEKK2, retest. shares compounds with MEKK3 PB1 HTS. bead flow cytometry, Alexa488-MEK5 binding to MEKK2 mutant. percent response, % at 10 µM. 2% of 5,900 active. AID 1893; in the data active = percent response mostly above about 71%, no sharp cut-off; inactive = mostly below about 38%;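 also: higher means compound restores mutant binding toward wildtype level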
MEKK3-MEK5 inh = confirmation of inhibitors of MEK5 binding to human MEKK3; shares compounds with MEKK3 PB1 HTS; bead flow cytometry, Alexa488-MEK5 binding to MEKK3; active compounds read low; binding response (% of control), % at 10 µM; 1.8% of 5,900 active; AID 1894;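 active = binding response below 72% of control, or above a set upper limit, though filed actives all read lower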;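 also: 100% = DMSO only wells and 0% = binding blocked by excess unlabeled MEK5; lower values mean stronger disruption of MEK5 binding to MEKK3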
An asterisk follows results filed as active; . = no result given; [ ] = remark or other dose. The list is not random: actives were taken first. Their share in the collection is about 3.2%.

SMILES	MEKK2 WT-MEK5	Pemphigus Ab inh	MEKK3 PB1 HTS	MEKK2 mut-MEK5	Apaf-1 inh	UBC13 polyUb	MEKK2wt confirm	MEKK2mut confirm	MEKK3-MEK5 inh
Cc1sc(NC(=O)c2ccccc2)c(C(c2ccccn2)N2CCN(CCO)CC2)c1C (stereo not drawn)	111	102	140*	0	-2	11	1.0*[inhibitor]	-29	2.0*
Oc1c(C(c2ccccc2)N2CCCCC2)ccc2ccccc12 (stereo not drawn)	.	102	.	.	.	.	.	.	.
OC(CNCc1cccc(Br)c1)c1ccccc1 (stereo not drawn)	105	103	107	-1	-27	9	.	.	.
COc1ccc(C(=O)Oc2ccc[nH]c2=O)cc1	96	96	100	2	-1	-8	.	.	.
O=C(Cc1ccc2cccnc2c1)c1ccc(O)cc1O	-1.0*[inhibitor]	80	2.0*[inhibitor]	-27	-14	10	91	-7	89
Cc1nnc(NCc2n[nH]c(=O)c3ccccc23)c2ccccc12	41*[inhibitor]	107	31*[inhibitor]	-6	-15	11	95	-2	93
Cc1[nH]c2ccccc2c1N=Nc1cccc(C(=O)O)c1	95	104	68*[inhibitor]	1	4	-12	107	4	106
CCCN=C1N(C)C[C@@H]2[C@@H]3C(=O)N(C)C(=O)[C@@H]3[C@](C)(C(=O)OC)N12	.	108	.	.	5	.	.	.	.
Cc1c(CCOC(=O)C23CC4CC(CC(C4)C2)C3)sc[n+]1Cc1ccccc1	112	101	102	2	1	14	.	.	.
O=C(CSc1nnc(-c2cccs2)n1Cc1ccccc1)NCc1ccc2c(c1)OCO2	90	105	76*[inhibitor]	-9	2	6	103	1	105
O=C1CCCc2nc(NCc3ccco3)ncc21	111	107	112	24*	-1	-2	101	0	98
CCCN1CCC(=O)N([C@H](CSc2ccc(C)cc2)c2ccccc2)CC1	157*	107	115	20	39	37	174	40	100
C=CCNC1=C(Cl)C(=O)c2ccccc2C1=O	69	115	71	-2	40	-305	.	.	.
COc1ccc(CNC(=O)c2ccccc2SCC(=O)N2CCCC2)cc1OC	.	103	.	.	2	-8	.	.	.
O=C(NCc1nc(-c2ccc(C(F)(F)F)cc2)no1)Nc1cc(Cl)cc(Cl)c1	179*	.	136*	52*	8	-15	151	46	108
CCC(C)(C)n1nnnc1CN1CCC(O)(c2cccc(C(F)(F)F)c2)CC1	105	.	105	-3	0	0	.	.	.
CN1CCN(CCCNC(=O)c2cc3c(-c4ccc(Cl)cc4)nn(C)c3s2)CC1	180*	101	108	17	43*	46*	150	25	103
CC1(C)CC(=O)C2=C(C1)OC(N)=C([N+](=O)[O-])C2c1ccc(F)cc1 (stereo not drawn)	137	116	137*	27	-7	1	106	3	102
Cc1cc(CN(Nc2ccccc2)c2ccccc2)cc(C)n1	.	97	.	.	.	.	.	.	.
O=C(O)c1ccc(-n2c(=O)c3ccccc3c3ccccc3c2=O)cc1	99	100	99	-7	0	0	.	.	.
COc1cc(OC)c2c(-c3ccccc3)cc(=O)oc2c1C(CCN1CCCCC1)c1ccc2c(c1)OCO2 (stereo not drawn)	177*	107	94	28*	37	25	147	47	104
